Laboratory results as given in ChEMBL document CHEMBL5046312, “Rational Design of an Orally Active Anticancer Fluoropyrimidine, Pencitabine, a Hybrid of Capecitabine and Gemcitabine” (ACS Med Chem Lett, 2022).
pIC50: −log10 of the molar value.

Key:
HCT-116 [1] = assay: Antiproliferative activity against human HCT-116 cells assessed as reduction in cell viability incubated for 72 hrs by MTT assay; format: functional, cell-based; conditions: HCT-116, 72 h
How it was run: (§1)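 Growth inhibition after 72 h continuous exposure of HCT-116 colorectal carcinoma or KG-1 acute myelogenous leukemia cells; concentration giving 50% inhibition taken from dose–response curves.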

KG-1 = assay: Antiproliferative activity against human KG-1 cells assessed as reduction in cell viability incubated for 72 hrs by MTT assay; format: functional, cell-based; conditions: KG-1, 72 h; how it was run: as §1
HCT-116 [2] = assay: Antitumor activity against human HCT-116 cells xenografted in athymic nude mouse assessed as tumor growth inhibition at 25 mg/kg, po administered for 26 days relative to control; format: functional; conditions: HCT-116, po, 624 h, time 26 day
How it was run: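 Subcutaneous HCT-116 human colorectal carcinoma xenografts in athymic female nude mice; oral dosing at 25 mg/kg over a 26-day period, with capecitabine given as positive control; tumor growth followed, N = 3, SD shown.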

SK-BR-3 [3] = assay: Induction of DNA damage in human SK-BR-3 cells assessed as increase in tail DNA measured at 1 uM after 72 hrs by neutral comet assay relative to control; format: functional; conditions: in the assay text read “alkaline comet assay” for “neutral comet assay”
How it was run: (§2)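 Comet assay scoring DNA damage as % DNA in tail; cells exposed to 0.5, 1.0 or 2.0 μM etoposide or 1.0, 3.0 or 10 μM test nucleoside; mean of scored comets per sample with SE and 80% confidence interval.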

SK-BR-3 [4] = assay: Induction of DNA damage in human SK-BR-3 cells assessed as increase in tail DNA measured at 0.5 uM after 72 hrs by neutral comet assay relative to control; format: functional; conditions: in the assay text read “alkaline comet assay” for “neutral comet assay”; how it was run: as §2
SK-BR-3 [5] = assay: Induction of DNA damage in human SK-BR-3 cells assessed as increase in tail DNA measured at 2 uM after 72 hrs by neutral comet assay relative to control; format: functional; conditions: in the assay text read “alkaline comet assay” for “neutral comet assay”; how it was run: as §2
SK-BR-3 [6] = assay: Induction of DNA damage in human SK-BR-3 cells assessed as increase in tail DNA measured at 10 uM after 72 hrs by neutral comet assay relative to control; format: functional; conditions: in the assay text read “alkaline comet assay” for “neutral comet assay”; how it was run: as §2
SK-BR-3 [7] = assay: Induction of DNA damage in human SK-BR-3 cells assessed as increase in tail DNA measured at 3 uM after 72 hrs by neutral comet assay relative to control; format: functional; conditions: in the assay text read “alkaline comet assay” for “neutral comet assay”; how it was run: as §2

| SMILES | pIC50 (HCT-116 [1]) | pIC50 (KG-1) | Activity (SK-BR-3 [3]) | further results |
| --- | --- | --- | --- | --- |
| CCCCCOC(=O)Nc1nc(=O)n([C@@H]2O[C@H](CO)[C@@H](O)C2(F)F)cc1F | 6.43 | 6.89 | – | inhibition in vivo at 25 mg/kg (HCT-116 [2]): 40% |
| Nc1ccn([C@@H]2O[C@H](CO)[C@@H](O)C2(F)F)c(=O)n1 [GEMCITABINE] | 7.30 | 7.74 | – | – |
| COc1cc([C@@H]2c3cc4c(cc3[C@@H](O[C@@H]3O[C@@H]5CO[C@@H](C)O[C@H]5[C@H](O)[C@H]3O)[C@H]3COC(=O)[C@H]23)OCO4)cc(OC)c1O [ETOPOSIDE] | – | – | 24.98% | Activity (SK-BR-3 [4]): 15.87%; Activity (SK-BR-3 [5]): 35.17% |
| CCCCCOC(=O)Nc1nc(=O)n([C@@H]2O[C@H](C)[C@@H](O)[C@H]2O)cc1F [CAPECITABINE] | 4.47 | 5.05 | – | – |
| Nc1nc(=O)n([C@@H]2O[C@H](CO)[C@@H](O)C2(F)F)cc1F | – | – | 20.7% | Activity (SK-BR-3 [6]): 26.73%; Activity (SK-BR-3 [7]): 24.28% |
